Here are results for six compounds from ChEMBL document CHEMBL3600328, “Bayesian models trained with HTS data for predicting β-haematin inhibition and in vitro antimalarial activity” (Bioorg Med Chem, 2015).

The nature of data set [1]: Inhibition of beta-hematin formation. Type of data set: physicochemical. The procedure, abridged:
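NP-40 detergent-mediated β-haematin formation assay, run per an earlier-published protocol.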

Data set [2] has as its system Plasmodium falciparum. As to the kind of experiment: Antimalarial activity against CQ-sensitive Plasmodium falciparum NF54 assessed as inhibition of parasite growth. The format is functional, organism-based.

Some results are limits rather than exact numbers.

As to `COc1cc(-c2nc3cc([N+](=O)[O-])ccc3[nH]2)ccc1O`, the half-maximal inhibitory concentration (IC50) in data set [1] was 22 µM; in data set [2], > 10 µM.

On to `Nc1cc(O)c2ccccc2n1`, for which the half-inhibitory concentration (IC50) was 85 µM in data set [1] and > 10 µM in data set [2].

`O=C(O)c1cc(-c2ccc(-c3ccccc3)cc2)nc2ccccc12`: the IC50 is 46 µM in data set [1] and > 10 µM in data set [2].

`Cc1ccc(C(=O)C2=C(O)C(=O)N(Cc3cccnc3)[C@H]2c2ccc(Cl)c(Cl)c2)o1`: the IC50 in data set [1] is 88 µM; in data set [2], > 10 µM.

On to `C=C[C@H]1CN2CC[C@@H]1C[C@@H]2Cc1ccnc2ccccc12`, for which the IC50 was 66 µM in data set [1] and 0.082 µM in data set [2].

In the case of `CN(C)CCNc1cc(-c2ccc3ccccc3c2)nc2ccccc12`, the IC50 in data set [1] came out at 26 µM; in data set [2], 0.079 µM.

Broadly, the IC50 is the concentration that inhibits the measured activity by half.
